A word on the pIC50: it is the IC50 on a negative log10 scale, so that one unit is a factor of ten.

The source of these data is article PMC12400138 (Molecular and Clinical Oncology, 2025).

The structures appear in SMILES notation. pIC50: −log10 of the molar value. Where two headings read alike, the source gives them in different places. A value given as a limit tells only on which side of the number the result lay.

The test system of one data set is NP69SV40T. Description: MTS assay, NP69SV40T. The data set is classed as cell-based, human. The settings on record: read-out: IC50 value. A digest of the protocol:
(§1)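 Cell lines were seeded per well in 96-well plates: C666-1 at 30,000, HK1 at 10,000, NP69SV40T at 15,000 and NP460hTert at 15,000. After 2 h at 37°C in 5% CO2, test compound was added at 0.8-200 nM (rocaglates) or 0.15-20 µM (second compound). Vehicle was 0.1% DMSO final, or NaH2PO4. MTS was added after 1-3 days for 1-4 h, reading A490 minus A630. IC50 was fitted from % signal versus vehicle.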
In general terms: Formazan colour is commonly taken as a measure of viable cells.

The subject of data set [1] is HK1. Description: MTS assay, HK1. The data set is classed as cell-based, human. The settings on record: read-out: IC50 value. An outline of the steps: as §1
A further data set has as its system NP460hTert. Description: MTS assay, NP460hTert. The data set is classed as cell-based, human. The settings on record: read-out: IC50 value. A digest of the protocol:
as §1

For data set [2] the following is noted: toxicity studies mostly in murine models; cited from earlier work.
Data set [3] deals with HK1. Description: Flow cytometric analysis of cell cycle progression. The data set is classed as cell-based, human. A digest of the protocol: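 HK1 cells were seeded at 1.0x10^5 cells/0.5 ml/well in 12-well plates. After 2 h, test compound was added at 5 nM, 10 nM or 1 µM, alone or combined. Exposure lasted 2-3 days. Adherent and floating cells were pelleted and stained in hypotonic buffer (propidium iodide, RNase A, sodium citrate, Triton X) on ice, in the dark, for 10 min. ≥10,000 events were acquired by flow cytometry, and DNA-content histograms were modelled for cycle phases.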

For data set [4] the following is noted: advanced hematologic malignancy patients; phase I dose-escalation; cited from earlier work.
For the next data set, the system named is normal bone marrow cells. To be noted: 1 µΜ, two days; cited from earlier work.
In data set [5] the test system is HK1. Description: FITC Annexin V/PI apoptosis assay. The data set is classed as cell-based, human. The settings on record: 3 days post-treatment, 1 μM. A digest of the protocol: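 HK1 cells were seeded at 1.0x10^5 cells/0.5 ml/well in 12-well plates. After ~2 h, test compound was added at 5 nM, 10 nM or 1 µM, alone or combined, for 3 days. Adherent and floating cells were stained with FITC-Annexin V and PI in binding buffer for 15 min in the dark. Samples were diluted, kept on ice and analysed by flow cytometry, acquiring 10,000 events per sample.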

The subject of data set [6] is NPC cell lines or nasopharyngeal epithelial cells. Description: MTS assay, summary over cell lines. The data set is classed as cell-based. To be noted: Homo sapiens, read-out: IC50 values. An outline of the steps:
as §1

The subject of a further data set is C666-1. Description: MTS assay, C666-1. The data set is classed as cell-based, human. A digest of the protocol: as §1
Where [7] appears, read: silvestrol 5 nM, episilvestrol 10 nM or combination with 1 µM CX-5461.

Turning to `COC(=O)[C@H]1[C@@H](O)[C@@]2(O)c3c(OC)cc(O[C@@H]4O[C@@H]([C@H](O)CO)CO[C@H]4OC)cc3O[C@@]2(c2ccc(OC)cc2)[C@@H]1c1ccccc1` [Silvestrol, silvestrol], the negative logarithm of the IC50 (pIC50) was 7.24 in the data set on NP69SV40T (Homo sapiens, 24 h); 8.10 in the data set with NP69SV40T (Homo sapiens, 48 h); 6.88 in the data set on HK1 [1] (Homo sapiens, HK-1, 24 h); 8.15 in the data set on HK1 [1] (Homo sapiens, HK-1, 48 h); 8.05 in the data set on NP460hTert (Homo sapiens, 24 h); 8.05 in the data set on NP460hTert (Homo sapiens, 48 h). Further, the tolerability entry in data set [2] was “well tolerated”. Besides, the cell cycle arrest entry with HK1 [3] (setting [7]) is recorded as “arrested cells at G0/G1”.

Consider `Cc1cnc(CNC(=O)c2c(=O)c3ccc(N4CCCN(C)CC4)nc3n3c2sc2ccccc23)cn1` [CX-5461, reference compound], for which the negative logarithm of the IC50 (pIC50) in the data set with NP69SV40T (Homo sapiens, 24 h) is 5.22; with NP69SV40T (Homo sapiens, 48 h) it was 6.00; in the data set with HK1 [1] (Homo sapiens, HK-1, 24 h), 5.70; with HK1 [1] (Homo sapiens, HK-1, 48 h), 6.00; in the data set on NP460hTert (Homo sapiens, 24 h) it was 6.30; with NP460hTert (Homo sapiens, 48 h), 6.40. For the same molecule, the negative-log IC50 (pIC50) in data set [6] is 5.22 to 6.40. Besides, the tolerability entry in [4] is on record as “well tolerated”. For the same molecule, the cell death result in the data set with normal bone marrow cells was “minimal cell death”. For the same molecule, the “% apoptosis (percentage of total apoptosis)” value in the data set on HK1 [5] was less than 20%. Moreover, the cell cycle arrest entry with HK1 [3] (1 µM) is “arrested cells at S-phase and G2/M”.

As to `COC(=O)[C@H]1[C@@H](O)[C@@]2(O)c3c(OC)cc(O[C@@H]4O[C@@H]([C@@H](O)CO)CO[C@H]4OC)cc3O[C@@]2(c2ccc(OC)cc2)[C@@H]1c1ccccc1` [Episilvestrol, episilvestrol], the pIC50 in the data set on NP69SV40T (NP69SV40T, 1 day post-treatment) was 7.17; with NP69SV40T (NP69SV40T, 2 days post-treatment), 7.72; with NP69SV40T (NP69SV40T, 3 days post-treatment) it was 8.00; in the data set with C666-1 (read-out: IC50 value, 1 day post-treatment), 7.25; with C666-1 (read-out: IC50 value, 2 days post-treatment), 7.74; with C666-1 (read-out: IC50 value, 3 days post-treatment), 8.00. Further, the negative-log IC50 (pIC50) is 7.22 in the data set with HK1 [1] (HK1, 1 day post-treatment); 7.89 in the data set on HK1 [1] (HK1, 2 days post-treatment); 8.00 in the data set on HK1 [1] (HK1, 3 days post-treatment); 7.85 with NP460hTert (NP460hTert, 1 day post-treatment); 7.70 in the data set on NP460hTert (NP460hTert, 2 days post-treatment); 8.00 in the data set on NP460hTert (NP460hTert, 3 days post-treatment). Further, in the data set with HK1 [3] (setting [7]), the cell cycle arrest result is on record as “arrested cells at G0/G1”.
